Laboratory results from ChEMBL document CHEMBL3272340, “P-Aminobenzoic acid derivatives as inhibitors of the cell-free H2-pteroate synthesizing system of Escherichia coli” (J Med Chem, 1977).
Active and inactive are the calls of the source. No cut-off for these calls is given here.

Experiments:
[1] = system: Escherichia coli B; assay: Competitive inhibition of Escherichia coli B H2-pteroate synthetase assessed as decrease in H2-pteroate formation using [7-14C]-PABA as substrate treated with enzyme for 10 mins prior to substrate challenge for 40 mins by radioassay method
Procedure, shortened: (§1)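 Cell-free extract of E. coli B (400-600 ug protein) was preincubated 10 min at 37 °C with 0.5 umol ATP, 2 umol MgCl2, 0.5 mg ascorbate, 0.1 mmol Tris-HCl pH 8.0 and 20 nmol 2-amino-4-hydroxy-6-hydroxymethyl-7,8-dihydropteridine in 0.45 ml. [7-14C]-PABA was then added and incubation ran 40 min. The reaction was stopped with citric acid phosphate buffer pH 3.8, free PABA was ether-extracted, and aqueous radioactivity was counted.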

[2] = Dissociation constant, pKa of the compound; format: physicochemical
[3] = Competitive inhibition of Escherichia coli B H2-pteroate synthetase assessed as decrease in H2-pteroate formation using [7-14C]-PABA as substrate treated with enzyme for 10 mins prior to substrate challenge for 40 mins by Dixon plot analysis; procedure, shortened: as §1
[4] = system: Escherichia coli; assay: Antibacterial activity against Escherichia coli 273 assessed as growth inhibition at 1 mM after 22 hrs; format: functional, organism-based
Procedure, shortened: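 PABA-requiring E. coli 273 was grown across a range of PABA concentrations with compound at 1 mM, and growth was read after 22 h of incubation.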

| Inhibition index [1] | SMILES | also measured |
| --- | --- | --- |
| 450 | COC(=O)c1ccc(N)cc1 | pKa [2]: 2.46 |
| 105 | CCOC(=O)CC(=O)c1ccc(N)cc1 | – |
| 600 | CCOC(=O)c1ccc(N)cc1 [BENZOCAINE] | pKa [2]: 2.5 |
| 76 | Nc1ccc(C(=O)N[C@@H](CCC(=O)O)C(=O)O)cc1 | Ki [3]: 170 µM |
| – | Nc1ccc(C(=O)CC(C(=O)O)c2ccccc2)cc1 (racemic) [listing 1 of 2 here] | Ki [3]: 150 µM |
| 800 | Nc1ccc(C(=O)c2ccccc2)cc1 | pKa [2]: 2.24 |
| 53 | NC(=O)c1ccc(N)cc1 | – |
| 460 | CCOC(=O)CCC(=O)c1ccc(N)cc1 | – |
| 260 | Nc1ccc(C(=O)NCC(=O)O)cc1 | – |
| 800 | Nc1ccc(C(=O)NCCc2ccccc2)cc1 | – |
| 55 | Nc1ccc(C(=O)CCC(=O)O)cc1 | Ki [3]: 130 µM; growth inhibition (GI) [4]: inactive |
| 250 | Nc1ccc(C(=O)N[C@H](CCC(=O)O)C(=O)O)cc1 | – |
| 550 | COC(=O)CNC(=O)c1ccc(N)cc1 | – |
| 700 | Nc1ccc(C(=O)NCCCC(=O)O)cc1 | – |
| 600 | Nc1ccc(C(=O)Nc2ccccc2)cc1 | – |
| – | Cc1ccc(N)cc1 | pKa [2]: 5.1 |
| 480 | Nc1ccc(C(=O)CC(C(=O)O)c2ccccc2)cc1 (stereo in doubt; 25) | – |
| – | Nc1ccc(CC(=O)O)cc1 | pKa [2]: 3.6 |
| 600 | CCOC(=O)CC[C@H](NC(=O)c1ccc(N)cc1)C(=O)OCC | – |
| 74 | Nc1ccc(C(=O)CC(C(=O)O)c2ccccc2)cc1 (racemic) [listing 2 of 2 here] | growth inhibition (GI) [4]: inactive |
| 400 | CN(C)C(=O)c1ccc(N)cc1 | – |
| 40 | Nc1ccc(C(=O)CC(C(=O)O)c2ccccc2)cc1 (stereo in doubt; 26) | – |

| SMILES | Inhibition index [1] | also measured |
| --- | --- | --- |
| CNC(=O)c1ccc(N)cc1 | 120 | – |
| CCC(=O)c1ccc(N)cc1 | 180 | – |
| CC(=O)c1ccc(N)cc1 | 210 | pKa [2]: 2.5 |
